From ChEMBL document CHEMBL1123550, “Synthesis and biological activity of benzothiazolo[3,2-a]quinolone antibacterial agents” (1986)
Values after ≈ are worked out from the molar mass of the structure shown.

Columns and labels:
[1] = test system: Streptococcus pyogenes; experiment: The compound was tested in vitro for antibiotic activity against Streptococcus pyogenes 930
[2] = test system: Acinetobacter; experiment: Compound was tested in vitro for antibiotic activity against the bacteria Acinetobacter sp. CMX669; type: functional
In short: (§1)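 Overnight cultures were grown in brain-heart infusion broth at 36 °C. The compound was diluted twofold in brain-heart infusion agar over a range of 200 to 0.005 µg/mL (final). Each plate received about 10⁴ organisms and was incubated at 36 °C for 18 h. The MIC was taken as the lowest concentration giving no visible growth.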

[3] = test system: Escherichia coli; experiment: Compound was tested in vitro for antibiotic activity against the bacteria Escherichia coli juhl; type: functional
In short: as §1

[4] = test system: Klebsiella aerogenes; experiment: Compound was tested in vitro for antibiotic activity against bacteria Enterobacter aerogenes ATCC 13048; type: functional
In short: as §1

[5] = test system: Klebsiella pneumoniae; experiment: Compound was tested in vitro for antibiotic activity against the bacteria Klebsiella pneumoniae 8045; type: functional
In short: as §1

[6] = test system: Pseudomonas aeruginosa; experiment: Compound was tested in vitro for antibiotic activity against the bacteria Pseudomonas aeruginosa 5007; type: functional
In short: as §1

[7] = test system: Pseudomonas aeruginosa; experiment: Compound was tested in vitro for antibiotic activity against the bacteria Pseudomonas aeruginosa K799/WT; type: functional
In short: as §1

[8] = test system: Staphylococcus epidermidis; experiment: The compound was tested in vitro for antibiotic activity against Staphylococcus epidermidis 3519; type: functional
In short: as §1

[9] = test system: Staphylococcus aureus; experiment: The compound was tested in vitro for antibiotic activity against Staphylococcus aureus 686B; type: functional
In short: as §1

[10] = test system: Staphylococcus aureus; experiment: The compound was tested in vitro for antibiotic activity against Staphylococcus aureus ATCC 6538P; type: functional
In short: as §1

[11] = test system: Enterococcus faecium; experiment: The compound was tested in vitro for antibiotic activity against […] ATCC 8043; type: functional
In short: as §1

| SMILES | MIC [1] | MIC [2] | MIC [3] | MIC [4] | MIC [5] | MIC [6] | MIC [7] | MIC [8] | MIC [9] | MIC [10] | MIC [11] |
| --- | --- | --- | --- | --- | --- | --- | --- | --- | --- | --- | --- |
| Cc1ccccc1-n1cc(C(=O)O)c(=O)c2cc(F)c(N3CCN(C)CC3)cc21 | 50 µg/mL (≈ 126 µM) | – | – | – | – | – | – | – | – | – | – |
| O=C(O)c1cn(-c2ccccc2)c2cc(N3CCNCC3)c(F)cc2c1=O | 1.56 µg/mL (≈ 4.25 µM) | – | – | – | – | – | – | 0.78 µg/mL (≈ 2.12 µM) | – | – | – |
| CC(=O)N1CCN(c2cc3c(cc2F)c(=O)c(C(=O)O)c2sc4ccccc4n23)CC1 | 3.1 µg/mL (≈ 7.05 µM) | 6.2 µg/mL (≈ 14.1 µM) | 6.2 µg/mL (≈ 14.1 µM) | > 100 µg/mL | 1.56 µg/mL (≈ 3.55 µM) | > 100 µg/mL | > 100 µg/mL | 0.39 µg/mL (≈ 0.887 µM) | 0.2 µg/mL (≈ 0.455 µM) | 0.2 µg/mL (≈ 0.455 µM) | 6.2 µg/mL (≈ 14.1 µM) |
| Cc1cccc(C)c1-n1cc(C(=O)O)c(=O)c2cc(F)c(N3CCN(C)CC3)cc21 | > 100 µg/mL | – | – | – | – | – | – | – | – | – | – |
| CCn1cc(C(=O)O)c(=O)c2cc(F)c(N3CCNCC3)cc21 [NORFLOXACIN] | 3.1 µg/mL (≈ 9.71 µM) | – | – | – | – | – | – | – | – | – | – |

Results, then the molecule that gave them:

| MIC [1] | MIC [2] | MIC [3] | MIC [4] | MIC [5] | MIC [6] | MIC [7] | MIC [8] | MIC [9] | MIC [10] | MIC [11] | SMILES |
| --- | --- | --- | --- | --- | --- | --- | --- | --- | --- | --- | --- |
| 3.1 µg/mL (≈ 8.13 µM) | – | – | – | – | – | – | – | – | – | – | CN1CCN(c2cc3c(cc2F)c(=O)c(C(=O)O)cn3-c2ccccc2)CC1 |
| 3.1 µg/mL (≈ 6.84 µM) | 0.1 µg/mL (≈ 0.221 µM) | 6.2 µg/mL (≈ 13.7 µM) | 12.5 µg/mL (≈ 27.6 µM) | 1.56 µg/mL (≈ 3.44 µM) | > 100 µg/mL | > 100 µg/mL | 0.39 µg/mL (≈ 0.86 µM) | 0.39 µg/mL (≈ 0.86 µM) | 0.39 µg/mL (≈ 0.86 µM) | 6.2 µg/mL (≈ 13.7 µM) | CCC(=O)N1CCN(c2cc3c(cc2F)c(=O)c(C(=O)O)c2sc4ccccc4n23)CC1 |
| 0.78 µg/mL (≈ 1.96 µM) | 0.39 µg/mL (≈ 0.981 µM) | 0.2 µg/mL (≈ 0.503 µM) | 0.78 µg/mL (≈ 1.96 µM) | 0.2 µg/mL (≈ 0.503 µM) | 1.56 µg/mL (≈ 3.93 µM) | 1.56 µg/mL (≈ 3.93 µM) | 0.39 µg/mL (≈ 0.981 µM) | 0.39 µg/mL (≈ 0.981 µM) | 0.39 µg/mL (≈ 0.981 µM) | 0.78 µg/mL (≈ 1.96 µM) | O=C(O)c1c(=O)c2cc(F)c(N3CCNCC3)cc2n2c1sc1ccccc12 |
| 1.56 µg/mL (≈ 3.79 µM) | 0.39 µg/mL (≈ 0.948 µM) | 0.78 µg/mL (≈ 1.9 µM) | 1.56 µg/mL (≈ 3.79 µM) | 0.39 µg/mL (≈ 0.948 µM) | 6.2 µg/mL (≈ 15.1 µM) | 6.2 µg/mL (≈ 15.1 µM) | 0.78 µg/mL (≈ 1.9 µM) | 0.39 µg/mL (≈ 0.948 µM) | 0.39 µg/mL (≈ 0.948 µM) | 1.56 µg/mL (≈ 3.79 µM) | CN1CCN(c2cc3c(cc2F)c(=O)c(C(=O)O)c2sc4ccccc4n23)CC1 |
